The structures appear in SMILES notation.

The target in one series is T1, recombinant CYP2B6 (Homo sapiens, UniProt P20813).
T1 sequence (P20813 1-491): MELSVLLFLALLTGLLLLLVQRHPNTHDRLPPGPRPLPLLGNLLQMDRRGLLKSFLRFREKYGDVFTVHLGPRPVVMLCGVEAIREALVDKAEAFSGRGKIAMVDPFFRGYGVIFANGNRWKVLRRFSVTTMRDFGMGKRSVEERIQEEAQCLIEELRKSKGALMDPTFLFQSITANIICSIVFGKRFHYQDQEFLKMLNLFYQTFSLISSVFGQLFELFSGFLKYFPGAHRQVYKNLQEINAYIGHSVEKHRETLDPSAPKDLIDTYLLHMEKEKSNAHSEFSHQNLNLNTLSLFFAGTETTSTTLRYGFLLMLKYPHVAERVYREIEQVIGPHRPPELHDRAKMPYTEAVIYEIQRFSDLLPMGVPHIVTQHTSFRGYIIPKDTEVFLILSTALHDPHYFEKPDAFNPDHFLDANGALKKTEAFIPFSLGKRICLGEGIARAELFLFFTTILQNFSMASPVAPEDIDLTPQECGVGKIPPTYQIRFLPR
The experiment in a line: Glutathione trapping and metabolite formation with recombinant CYP2B6. Type of series: in vitro ADME. The conditions noted are these: recombinant CYP2B6 100 pmol/mL, 1 mM GSH, 60 min. Summed up: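 Test compound at 50 or 100 μM was incubated with recombinant CYP2B6 (100 pmol/mL) in 100 mM potassium phosphate pH 7.4, 3 mM MgCl2 and 1 mM reduced GSH. Reactions were started with NADPH-regenerating mix, with no-NADPH controls, for 60 min. Methanol stop contained 1 μM 4OH-MDZ internal standard. Samples were centrifuged 20 min at 2000 × g, 4 °C. Supernatants were analysed by LC-UV(280 nm)-MS for metabolites and GSH adducts.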

For another series, the system named is CYP3A4. The conditions noted are these: CYP3A4 inactivation in human liver microsomes; cited from earlier work.
A further series deals with women. As to conditions: cited from earlier work.

As for `Cc1ccnc2c1NC(=O)c1cccnc1N2C1CC1` [NVP, Nevirapine], the GSH metabolite formation result on recombinant CYP2B6 was “no GSH metabolite was detected”. The Ki in the series with CYP3A4 is […]. The “Increased risk for severe rash reactions in women” value with women is 7 fold.

(Values after PMC10583834 (Chemical Research in Toxicology, 2023).)
